For orientation: inhibition means the change of the read-out against control, counted positive when it falls.

This note sets out measurements from PubChem BioAssay AID624466 (The Scripps Research Institute Molecular Screening Center, 2012).

About 5,400 (1.5%) of roughly 360,000 compounds were called active. The list comes from a sample in which actives are over-represented; it also holds similar structures and randomly drawn compounds. A number with no mark means an inactive call.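 The calls were made as follows: active = inhibition above a per-plate cutoff, the mean inhibition of test compounds on that plate plus 3 SD (cut at about 49% in these data); inactive = the rest.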

Trace amine-associated receptor 1 (Homo sapiens), sequence (Q96RJ0 whole entry, looked up): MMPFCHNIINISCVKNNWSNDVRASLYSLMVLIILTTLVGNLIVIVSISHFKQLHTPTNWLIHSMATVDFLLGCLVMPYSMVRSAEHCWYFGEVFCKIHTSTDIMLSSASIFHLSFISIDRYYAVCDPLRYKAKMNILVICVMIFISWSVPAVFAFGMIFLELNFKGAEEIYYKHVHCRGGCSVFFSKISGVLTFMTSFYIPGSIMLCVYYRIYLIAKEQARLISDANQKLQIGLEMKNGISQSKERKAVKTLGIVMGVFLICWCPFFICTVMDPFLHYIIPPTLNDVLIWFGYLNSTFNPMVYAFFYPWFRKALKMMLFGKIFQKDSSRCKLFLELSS

The assay deals with Trace amine-associated receptor 1 (Homo sapiens) (UniProt Q96RJ0). Kind of assay: blockers of beta-PEA-driven TAAR1 calcium signal – Fluo-8 calcium fluorescence, CHO RD-HGA16 cells, primary screen (AID 624466).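 Also: 0% = DMSO plus EC80 beta-PEA response and 100% = DMSO alone without agonist.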 To be noted: CHO RD-HGA16 TAAR1, Fluo-8 calcium fluorescence, antagonist; at 3 µM; stronger effect = higher value. In outline: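 Test system: CHO RD-HGA16 cells bearing hTAAR1 | Reagent: β-PEA, EC80 | Compound dosing: 3 µM, single point | Schedule: Dye loading 75 min at 37 °C, then 30 min room temperature | Signal: Calcium fluorescence with Fluo-8 | Evaluation: Percent inhibition of PEA-evoked calcium signal, max/basal emission ratio | Control set: DMSO-only wells and EC80 β-PEA-stimulated wells | Repeats: Singlicate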
Regarding `CCN1CCN(C(=O)c2cc3cc4ccc(OC)cc4nc3s2)CC1`, the inhibition is 0.15%.
To `C=CCn1c(SCc2cccc(F)c2)nc2cc(C(=O)N3CCC(C(N)=O)CC3)ccc2c1=O` belongs 62.7% (active); to `COc1ccc(CNS(=O)(=O)c2cc(Br)ccc2Br)cc1`, -2.96%.
Consider `CCOc1ccc(NS(=O)(=O)c2cc(C)c(C)cc2C)cc1`, for which the inhibition was 18.6%.
To `COC(=O)c1ccc(CN2C(=O)[C@]3(OCCC=C[C@H]3C)c3c(Br)cccc32)cc1` belongs -17.5%; to `Cc1ccc(C)c(N2CCN(C(=O)CCCCCn3c(=S)[nH]c4ccc(N5CCOCC5)cc4c3=O)CC2)c1`, 75% (active); to `Cc1ccc(C)c(N2CCN(C(=O)CCCn3c(=O)c4cccn4c4cccnc43)CC2)c1`, 26%.
`C/C(=N\Nc1ncc(Cl)cc1Cl)c1ccc(S(=O)(=O)NCc2ccco2)cc1`: the inhibition is 49.3% (active).
To `Cc1ccccc1NC(=O)Cc1nc(COC(=O)c2cccnc2Cl)cs1` belongs 10.4%; to `NC(N)=N/N=C/c1ccc(OCc2ccc(Cl)cc2Cl)cc1`, 73.3% (active); to `COC(=O)[C@]12C[C@H](CC(=O)NCCCCc3ccccc3)C(=O)N(Cc3ccc4c(c3)OCO4)C1=C[C@H](C(C)(C)C)O[C@@H]2C`, -5.78%.
The figure for `CCCn1nc(NS(=O)(=O)c2ccc(F)cc2)c2cc3ccccc3nc21` is 9.03%; for `Cc1cc(OCCOc2cccc3cccnc23)c(C)cc1Cl` it is -4.44%; for `Cn1c2ccccc2c(=O)c2c(=O)n(Cc3ccco3)c(COc3ccccc3)nc21` it is 62.5% (active).
The figure for `Cc1cccc(C)c1NC(=O)CNC(=O)Cc1ccc(Br)cc1` is -2.34%; for `O=C(CN1CCN(S(=O)(=O)c2cccc(Cl)c2)CC1)N1CCCCC1` it is 6.11%; for `CCOC(=O)C1=CN(Cc2ccc(Br)cc2)S(=O)(=O)N(C)C1C` (stereo not drawn) it is 17.8%.
In the case of `CC[C@@H]1CC2=C(C(=O)OC(C)(C)O2)[C@@H](CC)O1`, the inhibition was 7.78%.
The figure for `COC(=O)C1=C(C)N(Cc2ccc(C(F)(F)F)cc2)C(=NCc2ccccc2)NC1c1ccccc1C(F)(F)F` (stereo not drawn) is -9.36%.
The figure for `NC(=O)C1CCN(C(=O)c2cn(-c3ccccc3)nc2-c2cccnc2)CC1` is -9.79%; for `CCS(=O)(=O)c1ccc(-c2cccc(NC(=O)c3ccc(Br)o3)c2)nn1` it is 13.4%.
To `O=C1[C@@H](c2ccccc2)[C@@H](c2ccccc2)N1c1ccccc1` belongs -22.7%; to `COc1ccc(-c2ccc(CN3C(CC(C)C)C(=O)N(Cc4cn(CC5CCCCC5)nn4)CCS3(=O)=O)cc2)cn1` (stereo not drawn), -9.27%; to `CC(C)C[C@@H]1Cc2[nH][nH]c(=O)c2[C@H](CCc2ccccc2)O1`, -21.2%.
Regarding `O=C(C1=C[C@H](c2coc3ccccc3c2=O)C[C@H](OCc2ccc(CO)cc2)O1)N1CCOCC1`, the inhibition is 17.7%.
Regarding `Cc1ccc(-c2cc(=O)[nH]c(NCc3ccccc3)n2)cc1`, the inhibition was -9.41%.
As for `O=C(O)c1ccc(NC(=O)c2ccc(COc3ccc(Cl)cc3)o2)cc1`, the inhibition is 34.7%.
To `Cc1ccc(NC(=O)CN(C)C(=O)Cn2nnc(-c3ccccc3)n2)cc1` belongs -1.85%.
As for `COC(=O)C1=C(C)N(Cc2ccccc2C(F)(F)F)C(=NCc2ccc(OC)cc2)NC1c1cccc(C(F)(F)F)c1` (stereo not drawn), the inhibition was 4.48%.
To `O=C(O)C1CCCN1S(=O)(=O)c1ccc(Br)cc1` (stereo not drawn) belongs -6.42%; to `CC(C)Nc1nnc(SC(C)C(=O)N(C)C2CCCCC2)s1` (stereo not drawn), -5.6%; to `COc1ccccc1NS(=O)(=O)c1ccc(C(=O)N2CCN(c3ccccc3O)CC2)cc1`, 58.1% (active).
On to `Cc1c(NC(=O)c2cc(-c3ccc(Cl)s3)nc3ccccc23)c(=O)n(-c2ccccc2)n1C`, for which the inhibition was 23.5%.
With `O=C(NNS(=O)(=O)c1ccc(F)cc1)C1CCCCC1`, the inhibition is -20.9%.
The figure for `CCCCCc1c(-c2ccc(OC)c(OC)c2)ncn1CCc1ccccc1OC` is 73.9% (active); for `CCCCc1c(-c2ccc(Cl)cc2)ncn1CCc1ccccc1OC` it is 49.6% (active).
As for `O=C(NCc1ccc2c(c1)OCO2)c1sccc1Br`, the inhibition is -7.07%.
Consider `Cn1cnc2c1c(=O)n(Cc1c(Cl)cccc1Cl)c(=O)n2C`, for which the inhibition was -4.09%.
For `COc1cccc(CNc2nc(NCc3ccccc3OC)nc3ccsc23)c1`, the inhibition was 36.8%.
To `O=C(Nc1cccc(S(=O)(=O)N2CCCCC2)c1)c1cncc(Br)c1` belongs 28.2%; to `CCOC(=O)[C@]12CCC=C1N(Cc1ccccc1)C(=O)[C@H](CC(=O)N1CCCC1)C2`, -13.9%; to `CC(=O)Nc1ccc(NC(=O)CS(=O)(=O)c2cn(CC(=O)N3CCCCC3)c3ccccc23)cc1`, -35.2%.
To `CCCCCCCCNS(=O)(=O)CCNC1CCCCC1` belongs -6.98%; to `CCN(CC)c1ccc2oc(=O)c(C)nc2c1`, 49.8% (active); to `C=C1C(=O)OC2C1CCC(C)=CCCC1(C)OC21` (stereo not drawn), -17.7%.
Turning to `Cc1ccc(CN(CC(=O)NC2CCCCC2)C(=O)c2csnn2)cc1`, the inhibition is 10.9%.
In the case of `Cc1cccc(N2CCN(Cc3nc(C4CC4)no3)CC2)n1`, the inhibition was -31.7%.
The figure for `CC(NCC(=O)Nc1cc(Cl)cc(Cl)c1)c1ccccc1` (stereo not drawn) is 3.33%.
To `COc1ccc(N(CC(=O)Nc2cc(OC)ccc2OC)S(=O)(=O)c2c(C)noc2C)cc1` belongs 4.12%.
The figure for `CCN=C1SC(CC(=O)Nc2ccc(C)cc2)C(=O)N1CC` (stereo not drawn) is 57.5% (active); for `O=C(C(=O)N1CCC(c2ccccc2)CC1)c1ccccc1` it is -1.49%.
As to `O=C(NC1CCCC1)C1c2ccccc2OCC(=O)N1Cc1ccccc1` (stereo not drawn), the inhibition is -5.5%.
`COc1cc(OC)c(C(=O)NNC(=O)c2ccc(NS(=O)(=O)c3cccs3)cc2)cc1OC`: the inhibition was -17.5%.
The figure for `CSc1ccc(C#N)cc1NC(=O)c1ccc(Cl)cc1` is -1.99%.
The figure for `CCn1ccnc1CN(C)C(=O)c1ccc2nc(Cc3ccc(OC)cc3)oc2c1` is 9.63%.
The figure for `O=C(Oc1ccc(-c2nnco2)cc1)c1ccc(F)c(S(=O)(=O)N2CCOCC2)c1` is 84.1% (active).
Consider `CCOc1ccc(C(=O)NC(=S)Nc2ccc(NC(=O)C(C)C)cc2)cc1[N+](=O)[O-]`, for which the inhibition was 38.4%.
To `COC(=O)C1=C(C)N(Cc2ccc(C(F)(F)F)cc2)C(=NCc2ccc(C(F)(F)F)cc2)NC1c1cccc(Cl)c1` (stereo not drawn) belongs 12.3%.
The figure for `Cc1ccc(CC2(C)C(=O)Nc3ccc(OC(F)(F)F)cc32)cc1` (stereo not drawn) is -5.18%.
`Cn1nccc1/C=N\NC(=O)c1ccc(Cl)cc1`: the inhibition is -23%.
The figure for `CCC(C)c1ccc(NC(=O)COC(=O)C2CCCC2)cc1` (stereo not drawn) is 5.25%; for `O=C(N[C@H](C(=O)N1CCC[C@H]1C(=O)NCCc1ccccc1Cl)c1ccccc1)c1ccccc1` it is 56.7% (active); for `CCN(CC)C(=O)CCC(=O)Nc1ccc(C(=O)OC)cc1` it is -5.5%.
To `NNC(=O)CNC(c1ccccc1)c1cc(Cl)ccc1NC(=O)c1ccccc1` (stereo not drawn) belongs 80% (active).
For the compound `COc1ccccc1-c1ccc([C@@H]2C[C@H]3[C@H](CON3C)CN2S(=O)(=O)c2cc(Cl)cc(Cl)c2)cc1`, the inhibition was -24.5%.
Regarding `CCCCNC(=O)OC1CC2CC1[C@H]1CCCCN1C2=O` (stereo partly drawn), the inhibition was -1.17%.
As to `O=C(NC1CCCCC1)C(c1cc2ccccc2o1)n1c(=O)c(-c2ccco2)nc2ccccc21` (stereo not drawn), the inhibition was -22.4%.
The figure for `O=C(C1=C[C@H](C2CC2)C[C@H](OCc2ccc(CO)cc2)O1)N1CCN(Cc2ccccc2)CC1` is 1.78%; for `C=CCn1c(SCc2c(C(=O)OC)sc(N)c2C(=O)OC)nnc1-c1ccc(Cl)cc1` it is 34.7%; for `COc1ccccc1N1CCN(C(=O)Cn2nnc(-c3cccs3)n2)CC1` it is 2.09%.
To `COC(=O)C1=C(C)N(Cc2ccccc2C(F)(F)F)C(=NCC2CC2)NC1c1cccc(Cl)c1` (stereo not drawn) belongs 1.62%; to `Cc1cc(Br)ccc1NC(=O)c1sc2ncn(CC(=O)N3CCN(c4ccccn4)CC3)c(=O)c2c1C`, 12%; to `CC[C@H](C)[C@H]1CNC(=O)C(=O)N1CC1CCN(CCc2ccc(OC)c(OC)c2)CC1`, 9.23%.
With `Cc1ccsc1C(=O)NNC(=O)COc1ccc(Br)cc1`, the inhibition is -10.4%.
The figure for `CCOc1ccc(C(=O)NC(=S)Nc2ccc(N3CCOCC3)c(Cl)c2)cc1[N+](=O)[O-]` is 51.3% (active); for `O=S1(=O)c2c(cccc2N2CCCCC2)O[C@H](COCc2ccccc2)CN1C1CC1` it is 51.8% (active).
`CC(=O)Nc1cccc(OCC(=O)/C=C2\N(C)c3ccccc3C2(C)C)c1`: the inhibition is 32.4%.
The figure for `CN(C)C1CN(Cc2cn(Cc3ccccc3)nn2)S(=O)(=O)C1` (stereo not drawn) is -30.8%.
To `C=CCC[C@H](CCCCC)OC(=O)/C=C/[C@H](O)[C@@H](O)C[C@@H](O)CC=C` belongs -19.3%.
The figure for `O=C(Nc1cccc(F)c1)c1coc(=O)c(Br)c1` is -5.62%; for `COc1cccc(C=CC(=O)C=CC=Cc2ccccc2)c1` it is -24.3%; for `CCC(C(=O)OCC(=O)Nc1ccc(C(=O)Nc2ccc(OC)cc2)cc1)c1ccccc1` (stereo not drawn) it is 65.6% (active).
Consider `Cc1cc2nc3c(=O)[nH]c(=O)nc-3n(C[C@H](O)[C@H](O)[C@H](O)CO)c2cc1C`, for which the inhibition was 18.8%.
